Where a chain is given by its changes, count along the chain named.
Tests used:
[1] = target: T1, Muscarinic acetylcholine receptor M1 (Rattus norvegicus, UniProt P08482); assay: The compound was evaluated for inhibition of binding of [3H]quinuclidinyl benzilate to Muscarinic acetylcholine receptor M1 in Rat Cerebral Cortical Membranes
T1 sequence (P08482 whole entry): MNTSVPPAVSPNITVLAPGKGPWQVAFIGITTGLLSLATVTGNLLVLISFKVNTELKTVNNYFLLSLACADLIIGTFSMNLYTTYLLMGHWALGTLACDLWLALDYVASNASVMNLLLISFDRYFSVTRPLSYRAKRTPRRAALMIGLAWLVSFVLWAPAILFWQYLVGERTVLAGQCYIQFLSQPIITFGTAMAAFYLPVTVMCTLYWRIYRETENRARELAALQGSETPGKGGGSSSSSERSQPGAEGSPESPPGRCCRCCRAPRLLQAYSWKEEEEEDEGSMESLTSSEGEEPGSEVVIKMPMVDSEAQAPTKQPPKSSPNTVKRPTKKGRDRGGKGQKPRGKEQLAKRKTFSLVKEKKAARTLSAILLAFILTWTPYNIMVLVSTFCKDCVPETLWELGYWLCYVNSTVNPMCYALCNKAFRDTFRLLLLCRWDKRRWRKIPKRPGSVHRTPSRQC
How it was run: (§1)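 Rat cerebral cortex membranes were homogenised in 50 mM Tris-HCl pH 7.4 and diluted in HEPES binding buffer. They were incubated with 0.2 nM [3H]quinuclidinyl benzilate in 20 mM HEPES pH 7.4 with 10 mM MgCl2 and 100 mM NaCl for 30 min at 37 °C, in triplicate. Nonspecific binding used 1 µM atropine. Filtration was followed by scintillation counting.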

[2] = target: T2, Muscarinic acetylcholine receptor M3 (Homo sapiens, UniProt P20309); assay: Inhibition of binding of [3H]quinuclidinyl benzilate to human Muscarinic acetylcholine receptor M3 in membranes of transfected CHO cells at 100 uM concentration; settings: Membrane
Target sequence in this assay (P20309 whole entry, looked up): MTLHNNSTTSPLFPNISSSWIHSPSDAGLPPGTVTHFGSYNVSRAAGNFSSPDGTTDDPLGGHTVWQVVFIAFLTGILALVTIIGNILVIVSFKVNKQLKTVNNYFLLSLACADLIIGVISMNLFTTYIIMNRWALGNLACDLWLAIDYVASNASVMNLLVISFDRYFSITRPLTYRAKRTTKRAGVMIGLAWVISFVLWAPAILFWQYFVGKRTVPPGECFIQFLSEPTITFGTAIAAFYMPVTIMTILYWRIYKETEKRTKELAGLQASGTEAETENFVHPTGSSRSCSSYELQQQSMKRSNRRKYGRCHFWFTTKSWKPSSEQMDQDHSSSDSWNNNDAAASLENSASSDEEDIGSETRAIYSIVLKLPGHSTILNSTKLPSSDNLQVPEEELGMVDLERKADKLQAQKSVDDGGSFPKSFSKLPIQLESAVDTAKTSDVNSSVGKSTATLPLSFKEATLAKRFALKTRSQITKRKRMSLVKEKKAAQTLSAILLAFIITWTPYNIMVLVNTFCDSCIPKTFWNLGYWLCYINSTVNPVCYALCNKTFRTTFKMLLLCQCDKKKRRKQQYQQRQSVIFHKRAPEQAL

[3] = target: T1, Muscarinic acetylcholine receptor M1; assay: Inhibition of binding of [3H]quinuclidinyl benzilate to Muscarinic acetylcholine receptor M1 in rat cerebral cortical membranes at 100 uM concentration; type: cell membranes, Membrane
How it was run: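 Rat cortical membranes with 0.2 nM [3H]quinuclidinyl benzilate in HEPES pH 7.4 with 10 mM MgCl2 and 100 mM NaCl, 30 min at 37 °C, triplicate. Atropine 1 µM defined nonspecific binding. Percent inhibition was read at 100 µM test agent; mean ± SEM, n = 4.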

[4] = target: T2, Muscarinic acetylcholine receptor M3; assay: Inhibition of binding of [3H]quinuclidinyl benzilate to muscarinic receptors in membranes of CHO cells transfected with […] Muscarinic acetylcholine receptor M3; type: cell membranes; settings: concentration not given here
Target sequence in this assay (P20309 whole entry, looked up): as above

[5] = target: T3, Muscarinic acetylcholine receptor M1 (Homo sapiens) (UniProt P11229); assay: Percentage inhibition of binding of [3H]quinuclidinyl benzilate to […] Muscarinic acetylcholine receptor M1 transfected in membranes of CHO cells; type: cell membranes; settings: concentration not given here
T3 sequence (whole entry): T1 sequence (P08482 whole entry) with V5A, S254T, S309P, K320R, G337A, V413I

[6] = target: Muscarinic acetylcholine receptor M3 (Rattus norvegicus) (UniProt P08483); settings: Membrane; 300 uM
Muscarinic acetylcholine receptor M3 (Rattus norvegicus), sequence (P08483 whole entry, looked up): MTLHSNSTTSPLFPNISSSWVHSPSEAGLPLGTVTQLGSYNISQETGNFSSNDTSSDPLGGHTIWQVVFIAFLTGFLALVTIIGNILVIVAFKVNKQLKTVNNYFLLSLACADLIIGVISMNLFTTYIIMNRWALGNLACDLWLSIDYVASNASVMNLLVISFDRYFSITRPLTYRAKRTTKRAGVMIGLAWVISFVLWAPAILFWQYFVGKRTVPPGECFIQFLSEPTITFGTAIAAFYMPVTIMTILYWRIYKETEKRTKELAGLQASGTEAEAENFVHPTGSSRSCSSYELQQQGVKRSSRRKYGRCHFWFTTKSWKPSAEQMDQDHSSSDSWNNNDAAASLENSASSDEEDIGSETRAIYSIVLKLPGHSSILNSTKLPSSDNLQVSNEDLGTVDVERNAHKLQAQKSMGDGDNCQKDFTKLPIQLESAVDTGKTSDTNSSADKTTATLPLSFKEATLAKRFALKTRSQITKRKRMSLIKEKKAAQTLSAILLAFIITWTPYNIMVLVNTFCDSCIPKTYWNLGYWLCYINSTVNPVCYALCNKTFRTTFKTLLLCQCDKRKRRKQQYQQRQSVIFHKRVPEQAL

[7] = target: T1, Muscarinic acetylcholine receptor M1; assay: Affinity versus [3H]oxotremorine M (agonist) binding to Muscarinic acetylcholine receptor M1 in Rat Cerebral Cortical Membranes, (Kd=[…])
[8] = target: T4, Muscarinic acetylcholine receptor M4 (Rattus norvegicus) (UniProt P08485); assay: Inhibition of binding of [3H]quinuclidinyl benzilate to Muscarinic acetylcholine receptor M4 […] at 300 uM concentration; type: cell membranes; settings: Membrane
T4 sequence (whole entry): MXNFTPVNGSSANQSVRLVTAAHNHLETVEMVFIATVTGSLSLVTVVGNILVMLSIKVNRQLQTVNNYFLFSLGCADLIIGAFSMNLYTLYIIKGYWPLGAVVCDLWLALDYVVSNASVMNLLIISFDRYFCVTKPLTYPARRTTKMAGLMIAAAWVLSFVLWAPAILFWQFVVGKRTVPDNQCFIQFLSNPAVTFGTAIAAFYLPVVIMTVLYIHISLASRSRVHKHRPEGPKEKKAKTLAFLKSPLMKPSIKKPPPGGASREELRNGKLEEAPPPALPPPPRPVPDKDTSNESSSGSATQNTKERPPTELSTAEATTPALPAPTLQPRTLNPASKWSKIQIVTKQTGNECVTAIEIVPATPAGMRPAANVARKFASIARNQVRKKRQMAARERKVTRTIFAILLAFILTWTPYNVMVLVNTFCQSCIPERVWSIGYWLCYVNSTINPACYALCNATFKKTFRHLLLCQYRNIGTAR

[9] = target: T4, Muscarinic acetylcholine receptor M4 (Rattus norvegicus); assay: (§2) Inhibition of binding of [3H]quinuclidinyl benzilate to muscarinic receptors in membranes of CHO cells transfected with Muscarinic acetylcholine receptor M4; type: cell membranes; settings: concentration not given here
How it was run: (§3)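 Membranes from CHO cells expressing human M1–M4 receptors in 25 mM sodium phosphate pH 7.4 with 5 mM MgCl2, 30 min at 37 °C, triplicate. [3H]quinuclidinyl benzilate was 0.2 nM for M1 and M3 and 0.1 nM for M2 and M4. Nonspecific binding used 10 µM atropine for M1 and 1 µM for the others.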

[10] = target: T1, Muscarinic acetylcholine receptor M1; assay: Inhibition of binding of [3H]oxotremorine M to Muscarinic acetylcholine receptor M1 in rat cerebral cortical membranes; type: cell membranes, Membrane
How it was run: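 Agonist radioligand assay: rat cortical membranes with 2 nM [3H]oxotremorine M in 25 mM sodium phosphate pH 7.4 with 5 mM MgCl2, 2 h at 25 °C, in triplicate. Nonspecific binding used 5 µM atropine. Filtration followed by scintillation counting.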

[11] = target: T5, Muscarinic acetylcholine receptor M2 (Rattus norvegicus, UniProt P10980); assay: (§4) Inhibition of binding of [3H]quinuclidinyl benzilate to muscarinic receptors in membranes of CHO cells transfected with Muscarinic acetylcholine receptor M2; type: cell membranes; how it was run: as §3
T5 sequence (P10980 whole entry): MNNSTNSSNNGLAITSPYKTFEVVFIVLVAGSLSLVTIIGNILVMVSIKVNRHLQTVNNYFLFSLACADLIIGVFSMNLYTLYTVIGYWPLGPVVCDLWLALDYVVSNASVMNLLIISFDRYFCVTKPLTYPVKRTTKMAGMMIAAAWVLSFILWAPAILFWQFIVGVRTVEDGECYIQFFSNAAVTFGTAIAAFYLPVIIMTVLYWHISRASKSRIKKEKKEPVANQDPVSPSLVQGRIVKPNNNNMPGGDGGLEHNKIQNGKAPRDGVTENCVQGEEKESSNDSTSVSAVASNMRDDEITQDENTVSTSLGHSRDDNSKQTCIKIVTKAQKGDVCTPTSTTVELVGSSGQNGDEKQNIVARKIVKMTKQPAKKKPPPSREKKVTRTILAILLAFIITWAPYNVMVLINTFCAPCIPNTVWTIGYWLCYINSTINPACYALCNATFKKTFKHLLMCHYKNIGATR

[12] = target: T6, Neuronal acetylcholine receptor; alpha4/beta2 (Rattus norvegicus, UniProt P09483+P12390); assay: Inhibition of binding of [3H]nicotine to Nicotinic acetylcholine receptor alpha4-beta2 in rat cerebral cortical membranes; type: cell membranes, Membrane
T6 sequence (P09483 whole entry): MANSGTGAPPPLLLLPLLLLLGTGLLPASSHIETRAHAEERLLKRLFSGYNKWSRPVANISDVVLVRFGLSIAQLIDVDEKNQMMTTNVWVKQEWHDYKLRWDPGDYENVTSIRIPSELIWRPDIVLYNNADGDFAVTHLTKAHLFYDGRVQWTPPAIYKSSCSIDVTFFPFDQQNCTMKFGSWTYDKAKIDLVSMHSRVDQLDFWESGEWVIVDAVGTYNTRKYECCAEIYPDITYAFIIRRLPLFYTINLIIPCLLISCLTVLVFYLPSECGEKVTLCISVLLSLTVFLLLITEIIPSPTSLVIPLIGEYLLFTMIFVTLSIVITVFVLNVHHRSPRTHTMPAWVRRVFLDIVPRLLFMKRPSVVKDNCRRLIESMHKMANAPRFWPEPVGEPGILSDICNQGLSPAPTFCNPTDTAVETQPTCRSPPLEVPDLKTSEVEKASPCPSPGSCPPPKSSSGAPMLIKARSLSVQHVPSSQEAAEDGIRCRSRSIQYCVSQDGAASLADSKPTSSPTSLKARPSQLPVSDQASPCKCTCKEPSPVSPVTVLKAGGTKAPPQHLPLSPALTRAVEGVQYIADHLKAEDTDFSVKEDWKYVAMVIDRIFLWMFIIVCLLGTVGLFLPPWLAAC
T6 sequence (P12390 whole entry): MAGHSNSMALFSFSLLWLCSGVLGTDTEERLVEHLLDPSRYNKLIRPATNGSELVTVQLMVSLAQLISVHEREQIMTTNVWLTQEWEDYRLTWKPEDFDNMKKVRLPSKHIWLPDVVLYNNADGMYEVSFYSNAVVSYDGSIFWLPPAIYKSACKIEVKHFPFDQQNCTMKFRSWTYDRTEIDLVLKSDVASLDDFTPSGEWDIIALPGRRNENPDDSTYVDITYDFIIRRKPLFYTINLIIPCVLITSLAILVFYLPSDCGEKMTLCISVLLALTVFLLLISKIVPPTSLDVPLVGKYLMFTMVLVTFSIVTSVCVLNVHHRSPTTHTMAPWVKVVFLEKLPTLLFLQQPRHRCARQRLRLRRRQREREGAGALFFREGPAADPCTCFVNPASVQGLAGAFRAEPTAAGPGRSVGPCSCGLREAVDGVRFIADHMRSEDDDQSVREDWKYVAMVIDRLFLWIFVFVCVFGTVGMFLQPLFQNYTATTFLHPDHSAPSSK
How it was run: (§5)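 Rat cerebral cortex membranes with 0.2 nM [3H]nicotine in HEPES binding buffer pH 7.4 containing 200 µM diisopropyl fluorophosphate. Incubation was 120 min at 0–4 °C, in triplicate. Nonspecific binding used 1 µM nicotine. Samples were filtered through polyethylenimine-soaked GF/B filters and counted.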

[13] = target: T6, Neuronal acetylcholine receptor; alpha4/beta2; assay: The compound was evaluated for percentage inhibition of binding of [3H]- nicotine to Nicotinic acetylcholine receptor alpha4-beta2 in Rat Cerebral Cortical Membranes; type: protein-complex assay; how it was run: as §5
[14] = target: Muscarinic acetylcholine receptor M2 (Homo sapiens) (UniProt P08172); assay: Inhibition of binding of [3H]quinuclidinyl benzilate to Muscarinic acetylcholine receptor M2 in membranes of transfected CHO cells
[15] = target: Muscarinic acetylcholine receptor M1 (Homo sapiens) (UniProt P11229); assay: Inhibition of binding of [3H]quinuclidinyl benzilate to human Muscarinic acetylcholine receptor M1 in membranes of transfected CHO cells at 300 uM concentration; settings: Membrane
Target sequence in this assay (P11229 whole entry, looked up): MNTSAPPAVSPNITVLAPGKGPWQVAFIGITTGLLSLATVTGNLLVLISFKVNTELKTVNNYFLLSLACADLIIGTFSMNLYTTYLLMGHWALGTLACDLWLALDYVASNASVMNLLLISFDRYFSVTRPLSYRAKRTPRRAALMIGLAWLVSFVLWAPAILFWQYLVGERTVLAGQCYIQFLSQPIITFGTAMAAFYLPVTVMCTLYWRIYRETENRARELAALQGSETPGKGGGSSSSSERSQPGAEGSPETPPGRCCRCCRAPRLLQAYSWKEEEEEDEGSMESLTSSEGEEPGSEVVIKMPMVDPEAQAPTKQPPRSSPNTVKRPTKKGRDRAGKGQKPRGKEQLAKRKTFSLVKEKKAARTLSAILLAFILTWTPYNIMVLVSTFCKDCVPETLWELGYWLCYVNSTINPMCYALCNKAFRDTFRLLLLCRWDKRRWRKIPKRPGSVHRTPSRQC

[16] = target: T7, Muscarinic acetylcholine receptor M1 (Rattus norvegicus) (UniProt P08482); assay: (§6) Percentage inhibition of binding of [3H]quinuclidinyl benzilate to muscarinic receptors in membranes of CHO cells transfected with Muscarinic acetylcholine receptor M1; type: cell membranes; settings: concentration not given here; how it was run: as §3
T7 sequence (whole entry): T1 sequence (P08482 whole entry)

[17] = target: Muscarinic acetylcholine receptor M3 (Rattus norvegicus) (UniProt P08483); assay: Percentage inhibition of binding of [3H]quinuclidinyl benzilate to muscarinic receptors in membranes of CHO cells transfected with Muscarinic acetylcholine receptor M3; type: cell membranes; settings: concentration not given here
[18] = target: T1, Muscarinic acetylcholine receptor M1; assay: Inhibition of binding of [3H]quinuclidinyl benzilate to Muscarinic acetylcholine receptor M1 in rat cerebral cortical membranes; type: cell membranes, Membrane; how it was run: as §1
[19] = target: T8, Muscarinic acetylcholine receptor M4 (Homo sapiens, UniProt P08173); assay: as §2; type: cell membranes
T8 sequence (P08173 whole entry): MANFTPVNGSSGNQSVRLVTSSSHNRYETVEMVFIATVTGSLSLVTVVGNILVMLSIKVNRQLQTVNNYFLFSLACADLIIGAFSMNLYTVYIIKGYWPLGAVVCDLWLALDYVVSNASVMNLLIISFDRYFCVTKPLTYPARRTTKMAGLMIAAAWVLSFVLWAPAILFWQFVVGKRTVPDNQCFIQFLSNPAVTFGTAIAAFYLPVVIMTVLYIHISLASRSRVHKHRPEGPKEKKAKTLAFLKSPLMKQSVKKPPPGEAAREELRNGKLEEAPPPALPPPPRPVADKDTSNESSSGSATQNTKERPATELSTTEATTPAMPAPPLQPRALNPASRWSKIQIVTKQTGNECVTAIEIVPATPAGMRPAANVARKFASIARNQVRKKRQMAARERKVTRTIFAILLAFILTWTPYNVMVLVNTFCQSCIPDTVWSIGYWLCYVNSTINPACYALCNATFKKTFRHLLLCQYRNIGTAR

[20] = target: Muscarinic acetylcholine receptor M4 (Homo sapiens) (UniProt P08173); assay: Inhibition of binding of [3H]quinuclidinyl benzilate to Muscarinic acetylcholine receptor M4 in membranes of transfected CHO cells
[21] = target: T2, Muscarinic acetylcholine receptor M3; assay: Inhibition of binding of [3H]quinuclidinyl benzilate to muscarinic receptors in membranes of CHO cells transfected with Muscarinic acetylcholine receptor M3; type: cell membranes
Target sequence in this assay (P20309 whole entry): as the sequence (P20309 whole entry, looked up) above

[22] = target: T1, Muscarinic acetylcholine receptor M1; assay: Affinity versus [3H]quinuclidinyl benzilate (antagonist) binding to Muscarinic acetylcholine receptor M1 in Rat Cerebral Cortical Membranes,; how it was run: as §1
[23] = target: T3, Muscarinic acetylcholine receptor M1 (Homo sapiens); assay: as §6; type: cell membranes; settings: concentration not given here; how it was run: as §3
[24] = target: T9, Muscarinic acetylcholine receptor M2 (Homo sapiens, UniProt P08172); assay: as §4; type: cell membranes
T9 sequence (P08172 whole entry): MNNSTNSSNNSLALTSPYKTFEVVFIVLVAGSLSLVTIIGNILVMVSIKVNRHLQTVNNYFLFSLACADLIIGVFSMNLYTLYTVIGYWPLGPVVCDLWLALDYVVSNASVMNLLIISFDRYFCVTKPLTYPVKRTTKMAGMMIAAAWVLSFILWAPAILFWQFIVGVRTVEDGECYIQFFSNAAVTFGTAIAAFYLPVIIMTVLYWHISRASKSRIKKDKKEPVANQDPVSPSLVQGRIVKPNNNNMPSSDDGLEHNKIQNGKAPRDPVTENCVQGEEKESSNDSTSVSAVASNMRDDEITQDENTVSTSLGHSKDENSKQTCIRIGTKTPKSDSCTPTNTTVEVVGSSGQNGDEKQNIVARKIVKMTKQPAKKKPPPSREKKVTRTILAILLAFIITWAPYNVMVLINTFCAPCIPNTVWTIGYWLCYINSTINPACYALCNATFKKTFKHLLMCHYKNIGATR

[25] = target: T7, Muscarinic acetylcholine receptor M1 (Rattus norvegicus); settings: Membrane; 30 uM
[26] = target: T6, Neuronal acetylcholine receptor; alpha4/beta2; assay: Inhibition of binding of [3H]nicotine to Nicotinic acetylcholine receptor alpha4-beta2 in rat cerebral cortical membranes at 100 uM concentration; type: cell membranes, Membrane
How it was run: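 [3H]nicotine (0.2 nM) binding to rat cortical membranes, with 200 µM diisopropyl fluorophosphate, 120 min at 0–4 °C, triplicate. Nonspecific binding with 1 µM nicotine. Percent inhibition at 100 µM test agent; mean ± SEM, n = 4.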

COC(=O)C1=CCC2CCC1N2C (centres undefined)
Ki [1]: 25 µM | inhibition [2]: 28% | Ki [3]: 25 µM | inhibition [4]: 28% | inhibition [5]: 26%

C[N+](C)(C)CCOC(N)=O
inhibition [6]: 16%

COC(=O)[C@H]1CC2NC1CC[C@@H]2O (some centres undefined)
Ki [7]: 18 µM | inhibition [8]: 33% | inhibition [9]: 33% | Ki [10]: 18 µM | Ki [11]: 12 µM | Ki [12]: 4 µM | Ki [13]: 4 µM | inhibition [2]: 0% | Ki [14]: 12 µM | inhibition [15]: 2% | inhibition [16]: 2% | inhibition [17]: 0%

CC(=O)OC1CC2CCCC1N2C (centres undefined)
Ki [18]: 280 µM | Ki [7]: 2.6 µM | Ki [1]: 280 µM | Ki [19]: 8.3 µM | Ki [20]: 8.3 µM | Ki [10]: 2.6 µM | Ki [12]: 1.5 µM | Ki [21]: 15 µM | Ki [13]: 1.5 µM | Ki [14]: 2.7 µM | Ki [22]: 280 µM | inhibition [23]: 48% | Ki [24]: 2.7 µM | inhibition [25]: 48%

COC(=O)C1=CCCN(C)C1 [ARECOLINE]
Ki [13]: 0.27 µM | Ki [26]: 0.27 µM

Reference: ChEMBL document CHEMBL1131242, “6beta-Acetoxynortropane: a potent muscarinic agonist with apparent selectivity toward M2-receptors” (J Med Chem, 1998)
